Measurements reported in ChEMBL document CHEMBL3232832, “Derivatives of dibenzothiophene for positron emission tomography imaging of α7-nicotinic acetylcholine receptors” (J Med Chem, 2013).

Tests used:
Cerebellum [1] = assay: Drug uptake in CD-1 mouse cerebellum at 70 uCi, iv administered 10 mins post naltrindole challenge measured after 90 mins; type: ADME, organism-based; conditions: in vivo, 1.5 h
In short: (§1)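 Male CD-1 mice, n=3. Drug at 2 mg/kg s.c. in saline:DMSO 5:1, with vehicle controls. [18F] radiotracer (70 µCi, SA ~14000 mCi/µmol) given i.v. 10 min later. Regions harvested 90 min after tracer, gamma counted, expressed as %ID/g. Compared by single-factor ANOVA.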

[2] = Drug uptake in CD-1 mouse superior and inferior colliculus at 70 uCi, iv administered 10 mins post naltrindole challenge measured after 90 mins; type: ADME, organism-based; conditions: in vivo, 1.5 h
In short: (§2)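 Male CD-1 mice (25–30 g). […] Brains removed 90 min later and dissected on ice. Regions weighed and gamma-counted against injectate standards. Result as %ID/g, mean ± SD, n=3; ANOVA versus controls.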

Cerebellum [3] = assay: Drug uptake in CD-1 mouse cerebellum at 70 uCi, iv administered 10 mins post ketanserin challenge measured after 90 mins; type: ADME, organism-based; conditions: in vivo, 1.5 h; in short: as §1
Cortex [4] = assay: Drug uptake in CD-1 mouse cortex at 70 uCi, iv administered 10 mins post ketanserin challenge measured after 90 mins; type: ADME, organism-based; conditions: in vivo, 1.5 h; in short: as §1
Hippocampus [5] = assay: Drug uptake in CD-1 mouse hippocampus at 70 uCi, iv administered 10 mins post ketanserin challenge measured after 90 mins; type: ADME, organism-based; conditions: in vivo, 1.5 h; in short: as §1
[6] = Drug uptake in CD-1 mouse superior and inferior colliculus at 70 uCi, iv administered 10 mins post ketanserin challenge measured after 90 mins; type: ADME, organism-based; conditions: in vivo, 1.5 h; in short: as §2
Brain [7] = assay: Drug uptake in CD-1 mouse other brain region at 70 uCi, iv administered 10 mins post spiperone challenge measured after 90 mins; type: ADME, organism-based; conditions: in vivo, 1.5 h; in short: as §2
Cortex [8] = assay: Drug uptake in CD-1 mouse cortex at 70 uCi, iv administered 10 mins post spiperone challenge measured after 90 mins; type: ADME, organism-based; conditions: in vivo, 1.5 h; in short: as §1
Hippocampus [9] = assay: Drug uptake in CD-1 mouse hippocampus at 70 uCi, iv administered 10 mins post spiperone challenge measured after 90 mins; type: ADME, organism-based; conditions: in vivo, 1.5 h; in short: as §1
Hippocampus [10] = assay: Drug uptake in CD-1 mouse hippocampus at 70 uCi, iv administered 10 mins post SCH23390 challenge measured after 90 mins; type: ADME, organism-based; conditions: in vivo, 1.5 h; in short: as §1
[11] = Drug uptake in CD-1 mouse superior and inferior colliculus at 70 uCi, iv administered 10 mins post SCH23390 challenge measured after 90 mins; type: ADME, organism-based; conditions: in vivo, 1.5 h; in short: as §2
[12] = Drug uptake in CD-1 mouse frontal cortex at 70 uCi, iv followed by compound washout by gamma-counting analysis; type: ADME, organism-based; conditions: in vivo
In short: (§3)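 Male CD-1 mice (25–30 g), three per time point. [18F] radiotracer (70 µCi, SA 8000–12000 mCi/µmol, in 0.2 mL saline) given by tail vein. Killed at several times up to 90 min. Dissected regions weighed and gamma counted against injectate standards, giving %ID/g.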

[13] = Drug uptake in CD-1 mouse superior and inferior colliculus at 70 uCi, iv administered 10 mins post ondansetron challenge measured after 90 mins; type: ADME, organism-based; conditions: in vivo, 1.5 h; in short: as §2
Cerebellum [14] = assay: Drug uptake in CD-1 mouse cerebellum at 70 uCi, iv administered 10 mins post SSR180711 challenge measured after 90 mins; type: ADME, organism-based; conditions: in vivo, 1.5 h
Brain [15] = assay: Drug uptake in CD-1 mouse other brain region at 70 uCi, iv administered 10 mins post SSR180711 challenge measured after 90 mins; type: ADME, organism-based; conditions: in vivo, 1.5 h
Cortex [16] = assay: Drug uptake in CD-1 mouse cortex at 70 uCi, iv administered 10 mins post SSR180711 challenge measured after 90 mins; type: ADME, organism-based; conditions: in vivo, 1.5 h
Hippocampus [17] = assay: Drug uptake in CD-1 mouse hippocampus at 70 uCi, iv administered 10 mins post SSR180711 challenge measured after 90 mins; type: ADME, organism-based; conditions: in vivo, 1.5 h
[18] = Drug uptake in CD-1 mouse superior and inferior colliculus at 70 uCi, iv administered 10 mins post SSR180711 challenge measured after 90 mins; type: ADME, organism-based; conditions: in vivo, 1.5 h
In short: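 Male CD-1 mice given the selective α7 partial agonist as positive control, 2 mg/kg s.c. in saline:DMSO 5:1 (0.1 mL), 10 min before i.v. [18F]tracer (70 µCi, ~14000 mCi/µmol, 0.2 mL). Controls received vehicle. Brain regions dissected at 90 min and gamma-counted. %ID/g, mean ± SD, n=3; ANOVA.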

Cortex [19] = assay: Drug uptake in CD-1 mouse cortex at 70 uCi, iv after 90 mins in presence of nicotine; type: ADME, organism-based; conditions: in vivo, 1.5 h
In short: (§4)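 Male CD-1 mice, n=3. […] [18F] radiotracer (70 µCi, SA ~14000 mCi/µmol) given i.v. 5 min later. Regions harvested at 90 min, gamma counted, expressed as %ID/g.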

Hippocampus [20] = assay: Drug uptake in CD-1 mouse hippocampus at 70 uCi, iv after 90 mins in presence of nicotine; type: ADME, organism-based; conditions: in vivo, 1.5 h; in short: as §4
[21] = Drug uptake in CD-1 mouse superior and inferior colliculus at 70 uCi, iv after 90 mins in presence of nicotine; type: ADME, organism-based; conditions: in vivo, 1.5 h
Cerebellum [22] = assay: Drug uptake in CD-1 mouse cerebellum at 70 uCi, iv after 90 mins in presence of cytisine; type: ADME, organism-based; conditions: in vivo, 1.5 h; in short: as §4
Nucleic Acid = assay: Ratio of drug uptake from superior and inferior colliculus to cerebellum in CD-1 mouse after 90 mins; type: ADME, nucleic-acid assay; conditions: 1.5 h
In short: (§5)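 CD-1 mouse baseline biodistribution after i.v. [18F]radioligand (70 µCi, 8000–12000 mCi/µmol, in 0.2 mL saline), three mice per time point to 90 min. Regional gamma-counting gave %ID/g, and each region was expressed as a ratio to cerebellum.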

Cerebellum [23] = assay: Drug uptake in CD-1 mouse cerebellum at 0.07 mCi, iv after 90 mins co-administered with 3 mg/kg SSR180711; type: ADME, organism-based; parameters: dose 3 mg/kg, route intravenous; conditions: in vivo, 1.5 h
In short: (§6)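 Male CD-1 mice (25–30 g), three per dose. Blocker in saline:ethanol 9:1 pH 5.5, given i.v. with [18F] radiotracer (70 µCi, SA 7900 mCi/µmol). Blocker doses 0, 0.02, 0.2, 1 and 3 mg/kg. Regions dissected 90 min later and gamma counted. Expressed as %ID/g, mean ± SD.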

Brain [24] = assay: Drug uptake in CD-1 mouse other brain regions at 0.07 mCi, iv after 90 mins co-administered with SSR180711; type: ADME, organism-based; conditions: in vivo, 1.5 h
In short: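 Male CD-1 mice. [18F]tracer (0.07 mCi, SA 7900 mCi/µmol, 0.2 mL) co-injected i.v. with blocker at 0 (vehicle), 0.02, 0.2, 1 or 3 mg/kg. Blocker dissolved in saline:alcohol 9:1, pH 5.5. Brain regions harvested at 90 min and gamma-counted. %ID/g, mean ± SD, n=3 per dose; ANOVA versus controls.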

Cortex [25] = assay: Drug uptake in CD-1 mouse cortex at 0.07 mCi, iv after 90 mins co-administered with SSR180711; type: ADME, organism-based; conditions: in vivo, 1.5 h; in short: as §6
Cerebellum [26] = assay: Ratio of clearance in CD-1 mouse cerebellum to clearance in CD-1 mouse other brain tissues at 70 uCi, iv followed by compound washout after 90 mins by gamma-counting analysis; type: ADME, organism-based; conditions: in vivo, 1.5 h; in short: as §5
Cerebellum [27] = assay: Drug uptake in CD-1 mouse cerebellum at 70 uCi, iv followed by compound washout by gamma-counting analysis; type: ADME, organism-based; conditions: in vivo; in short: as §3
Thalamus = assay: Drug uptake in CD-1 mouse thalamus at 70 uCi, iv followed by compound washout by gamma-counting analysis; type: ADME, organism-based; conditions: in vivo
In short: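 Male CD-1 mice (25–30 g) given [18F]radioligand i.v. into a lateral tail vein (70 µCi, 8000–12000 mCi/µmol, in 0.2 mL saline). Killed by cervical dislocation at various times, three per time point. Brains dissected on ice; regions weighed and gamma-counted with injectate standards. Result as %ID/g.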

O=S1(=O)c2cc(N3CCN4CCC3CC4)ccc2-c2cccc([18F])c21
8: Ratio (Nucleic Acid)
Active: Drug uptake (Cerebellum [1]) | Drug uptake [2] | Drug uptake (Cerebellum [3]) | Drug uptake (Cortex [4]) | Drug uptake (Hippocampus [5]) | Drug uptake [6] | Drug uptake (Brain [7]) | Drug uptake (Cortex [8]) | Drug uptake (Hippocampus [9]) | Drug uptake (Hippocampus [10]) | Drug uptake [11] | Drug uptake [12] | Drug uptake [13] | Drug uptake (Cerebellum [27]) | Drug uptake (Thalamus)
Not Active: Drug uptake (Cerebellum [14]) | Drug uptake (Brain [15]) | Drug uptake (Cortex [16]) | Drug uptake (Hippocampus [17]) | Drug uptake [18] | Drug uptake (Cortex [19]) | Drug uptake (Hippocampus [20]) | Drug uptake [21] | Drug uptake (Cerebellum [22]) | Drug uptake (Cerebellum [23]) | Drug uptake (Brain [24]) | Drug uptake (Cortex [25])
10: Ratio (Cerebellum [26])
